# APP 5'UTR act – activates APP 5'UTR luciferase reporter | actives 1% (n = 190,000) | activation, % at 2 µM | AID 1276 | SH-SY5Y APP 5'UTR luciferase reporter, luminescence; zero percent = DMSO vehicle wells;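 active = activation above a set limit, based on mean plus 3 SD of controls, cut at about 140% in these data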
# STAT1 activator – STAT1 signaling activation; NIH 3T3 STAT1-luciferase reporter, IFN-gamma, luminescence; 100% = IFN-gamma alone, no compound; activation (% of control), % at 5.5 µM; actives 2.6% (n = 200,000); AID 932;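 active = activation above the screen-wide mean activation plus 3 SD, cut at about 130% in these data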
# SDO1 yeast rescue – sdo1-depleted yeast growth rescue | S. cerevisiae sdo1-depleted JHY4D growth rescue, OD600 30 h; active compounds read high; pdr5 snq2 efflux-pump mutant strain | actives 0.21% (n = 140,000) | z-score at 10 µM;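 active = z-score above 3 at both the 24 hr and the 30 hr optical density reads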
# FLuc stim CS – firefly luciferase counter-screen for stimulation assays | activation factor at 10 µM | P08659 | ATPlite luciferase biochemical, luminescence, 10 min; 0 = ATP-free wells, 1 = DMSO control | 200,000 tested, under 10 active;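 active = luciferase activation factor, scaled between plate controls, of at least 2 with compound at 10 µM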
# Target sequence (P08659 whole entry, looked up): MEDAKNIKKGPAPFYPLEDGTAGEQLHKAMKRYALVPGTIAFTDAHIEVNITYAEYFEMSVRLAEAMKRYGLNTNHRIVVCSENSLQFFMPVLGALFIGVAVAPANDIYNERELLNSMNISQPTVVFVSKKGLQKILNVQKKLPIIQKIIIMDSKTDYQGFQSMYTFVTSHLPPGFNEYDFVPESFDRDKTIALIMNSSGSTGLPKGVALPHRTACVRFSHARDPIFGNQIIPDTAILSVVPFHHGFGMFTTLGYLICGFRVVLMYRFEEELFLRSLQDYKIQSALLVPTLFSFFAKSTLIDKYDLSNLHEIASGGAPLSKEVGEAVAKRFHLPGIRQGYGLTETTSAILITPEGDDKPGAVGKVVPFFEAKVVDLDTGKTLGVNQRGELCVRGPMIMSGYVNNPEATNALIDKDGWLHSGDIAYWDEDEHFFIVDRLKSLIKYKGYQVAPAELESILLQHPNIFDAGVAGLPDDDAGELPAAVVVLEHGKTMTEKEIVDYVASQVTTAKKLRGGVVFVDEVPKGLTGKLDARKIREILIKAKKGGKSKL
#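 assay system = Luciferase/luciferin detection reagent, cell-free biochemical luciferase assay | also added = ATP substrate | times = 10 min post-reagent at room temperature | measured by = luminescence from luciferase reaction | measure = luciferase activation, seen as luminescence increase over controls | benchmarks = low control with PBS replacing ATP, high control enzyme plus ATP without compound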
# FLuc inh counter – inhibits firefly luciferase, flagging false hits in luciferase inhibition screens; P08659; ATPLite firefly luciferase biochemical luminescence, 10 min; inhibition, % at 10 µM; actives 1.5% (n = 200,000);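 active = inhibition above about 50% when tested at 10 µM, limit read from the data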
# NF-kB expr up – compounds increasing NF-kB expression in human neuronal cells | actives 1.6% (n = 190,000) | NF-kB reporter expression; active compounds read high | fold change at 12.5 µM; in the data active = fold change above about 3.3
# STAT1 act conf – STAT1 activation, confirmation assay | AID 1262 | actives 97% (n = 1,200) | activation (% of control), % at 5.7 µM | shares compounds with STAT1 activator | NIH 3T3 STAT1-luciferase reporter, IFN-gamma potentiation, luminescence; 100% = IFN-gamma EC80 alone, no compound;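 active = activation above a set limit carried over from the earlier primary STAT1 screen, cut at about 140% in these data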
# NFkB act STAT1ct – NF-kappaB activation in STAT1 activator counter-screen. activation (% of control), % at 5.7 µM. actives 43% (n = 1,200). AID 1306. HEK293T NF-kB luciferase reporter, TNF-alpha stimulated, luminescence; 100% = TNF-alpha with vehicle only. shares compounds with STAT1 activator;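 active = activation above the mean of solvent-only control wells plus 3 SD, set per campaign, cut at about 130% in these data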;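 also: TNF-alpha given at a submaximal dose yielding about 80% of full reporter signal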
# STAT3 act STAT1c – activates human STAT3, counter-screen to STAT1 activators | shares compounds with STAT1 activator | U3A cells STAT3-luciferase reporter, IL-6, luminescence; cells lack STAT1; 100 = IL-6 alone, no compound effect | activation (% of control), % at 5.7 µM | actives 46% (n = 1,200) | AID 1316;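 active = activation above the solvent-only control well mean plus 3 SD, set per plate batch, cut at about 110% in these data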;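 also: higher means more STAT3 reporter activation so hits are non-selective activators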
# Numbers stand for hits; . = inactive; / = no result given. Sampled rows, rich in hits. Any-hit rate of the full collection: about 4.3%.
SMILES,APP 5'UTR act,STAT1 activator,SDO1 yeast rescue,FLuc stim CS,FLuc inh counter,NF-kB expr up,STAT1 act conf,NFkB act STAT1ct,STAT3 act STAT1c
COc1ccc(N2CCN(C(=O)Cn3cnc4c(cnn4-c4ccc(C)cc4)c3=O)CC2)cc1,.,.,/,.,.,.,/,/,/
COc1ccc(/C=C/C(=O)OCCCN(C)C)cc1,.,.,/,.,.,.,/,/,/
Cc1nn(-c2ccccc2)c(Cl)c1C(=O)N(C)c1nc(-c2ccc(F)cc2)cs1,.,.,.,.,.,.,/,/,/
Cc1cccc2cc3c(N)c(C(=O)N4CCOCC4)sc3nc12,.,157.0,.,.,.,.,159.9,.,124.5
CCC1CC(CSc2ncn[nH]2)OC1=O (configuration not stated),.,.,.,.,.,.,/,/,/
O=C(Nc1nc(-c2ccc3c(c2)OCCO3)cs1)C1CCCC1,173.1,155.6,/,.,.,6.64,188.2,134.4,120.6
CC(C)(C)C(=O)Nc1ccc(C(=O)OC2CCCCC2)cc1,.,161.5,.,.,.,3.63,219.4,145.0,132.8
COc1cc(OC)c(OC)cc1/C=C/C(=O)c1ccc(NS(=O)(=O)c2ccc(C)cc2)cc1,.,.,.,.,.,.,/,/,/
Cc1cccc(-n2nnc(C(=O)Nc3ccc(F)cc3)c2N)c1,.,168.2,.,.,.,5.07,196.0,.,.
Cc1ccc(C(=O)N/C(=C\c2cccs2)C(=O)NCCc2c[nH]c3ccccc23)cc1,.,.,.,.,.,.,/,/,/
CCOC(=O)c1c(C)[nH]c(C=Nc2ccc(OC)cc2)c1O,.,.,.,.,.,.,/,/,/
O=C(Cc1cccs1)N(CC1CCCO1)C1(C(=O)NC2CCCC2)CCCCC1 (configuration not stated),.,.,/,.,.,.,/,/,/
Cc1cc(/C=C(\C#N)C(=O)Nc2ccccc2F)c(C)[nH]1,147.1,171.6,/,.,.,5.5,234.7,140.8,116.1
Brc1ccc(-c2nnc(-c3ccccc3Br)o2)cc1,169.4,164.3,.,.,.,.,216.2,137.9,.
C=CCn1c(SCC(=O)Nc2ccc(N(C)C)cc2)nnc1-c1cccc(C)c1,.,.,.,.,.,.,/,/,/
N#CCC(=O)Nc1nc(-c2ccc3c(c2)OCCO3)cs1,.,165.4,/,.,.,.,169.2,.,113.2
O=[N+]([O-])c1cccc(/C=N/NC2=NS(=O)(=O)c3ccccc32)c1,.,.,/,.,.,.,/,/,/
O=C(NCCc1csc(-c2cccnc2)n1)c1cccs1,.,.,.,.,.,.,/,/,/
ClC(Cl)(Cl)c1nc(N/N=C/c2ccncc2)c2ccccc2n1,.,.,/,.,.,.,/,/,/
C=C(C)CSc1nncn1/N=C/c1ccc(OC)cc1,.,153.3,.,.,.,.,165.4,.,128.4
CCOc1ccc(-c2n[nH]c(C)c2Oc2ccc(OC)cc2)c(O)c1,.,.,.,.,.,.,/,/,/
COc1ccc(-c2csc(N3C(=N)SCC3=O)n2)cc1,.,164.1,.,.,.,4.87,293.9,.,112.1
CC(O)CNc1nc2ccccc2n1CC(=O)NCCc1ccc(Cl)cc1 (configuration not stated),.,.,.,.,.,.,/,/,/
Cc1cccc(Nc2nc(-c3ccc4c(c3)OCCO4)cs2)c1,161.3,158.2,.,.,.,.,216.7,143.7,.
COc1ccc(/C=N/NC(=O)c2[nH]ncc2Br)c(OC)c1,.,155.0,.,.,84.7,.,162.3,.,113.9
SMILES,APP 5'UTR act,STAT1 activator,SDO1 yeast rescue,FLuc stim CS,FLuc inh counter,NF-kB expr up,STAT1 act conf,NFkB act STAT1ct,STAT3 act STAT1c
CN(C[C@H](Cc1ccccc1)N(C[C@H](Cc1ccccc1)N(CC1(c2ccccc2)CC1)N=O)N=O)N=O,.,.,/,.,.,.,/,/,/
Cc1cccc(Oc2ncc(-c3ccc(Cl)cc3)cn2)c1,.,.,.,.,.,.,/,/,/
CCOC(=O)c1ccc(Nc2cnc3ccccc3n2)cc1,135.8,171.0,/,.,.,5,194.2,139.2,113.6
COc1ccc(-c2csc(N3C(=O)CNC3=S)n2)cc1,204.5,179.2,.,.,.,5.35,260.4,.,.
Cc1cc(NCCOCCO)n2ncc(-c3ccc(Cl)cc3)c2n1,151.7,176.7,.,.,.,3.65,264.7,134.8,132.6
COc1ccccc1NC(=O)Cn1cnc2sc(C)c(S(=O)(=O)N3CCCCC3)c2c1=O,.,.,.,.,.,.,/,/,/
CCSc1nc2ccc(C)cc2cc1C#N,.,.,/,.,.,.,/,/,/
COc1cccc(N(C(=O)c2nc3nccc(C)n3n2)c2nc3ccccc3s2)c1,190.2,172.8,.,.,.,5.98,230.5,176.5,113.5
COc1ccc(-c2cc(=O)c3ccccc3s2)cc1,.,179.0,.,.,67.1,5.62,222.9,136.3,119.5
CCOc1ccc2nc(NC(=O)CSc3ccccc3)sc2c1,.,.,.,.,.,.,/,/,/
Cc1cc(C)c(OCC(=O)N/N=C/c2ccc3c(c2)OCO3)c(C)c1,.,.,.,.,.,.,/,/,/
C(=N\N=C\c1ccccc1)/c1ccccc1,.,158.1,/,.,78.7,.,186.2,145.1,.
COc1ccc(NC(=O)C(=S)NC2CCCCC2)cc1,.,157.9,/,.,.,.,194.3,137.8,115.4
CC(C)(C)N=C1NN=C(c2cc3ccccc3o2)CS1,.,169.3,.,.,.,.,207.2,.,.
O=C(Nc1ccc2c(c1)CCC2)Nc1ccc2c(c1)OCO2,.,159.7,/,.,.,.,167.4,.,110.9
Cc1nn(CC(=O)Nc2ccc3c(c2)nc2n3CCN(C3CCCCC3)C2)c(=O)c2ccccc12,.,.,/,.,.,.,/,/,/
COC(=O)c1c(-c2cccnc2)csc1NC(=O)c1cc(C)on1,.,152.5,.,.,.,.,202.1,137.2,127.5
CCOc1ccc(NC(=O)C(=S)NC2CCCCC2)cc1,.,.,/,.,.,.,/,/,/
O=C(O)CC(c1cccc([N+](=O)[O-])c1)N1Cc2ccccc2C1=O (configuration not stated),.,.,/,.,.,.,/,/,/
COc1ccccc1NC(CC(=O)c1ccccc1)C(=O)OCC(=O)c1ccc(Br)cc1 (configuration not stated),.,156.2,.,.,.,.,182.8,.,.
O=c1[nH]c(=O)c2nc3c4ccccc4c4ccccc4c3nc2[nH]1,.,151.8,/,.,.,.,140.2,.,.
CN(Cc1ccsc1)C(=O)CCc1nnc(Cc2c[nH]c3ccccc23)o1,.,.,/,.,.,.,/,/,/

# Screens: PubChem BioAssay, several laboratories
